procasp7 counter = counter-screen for procaspase-3 activators: activators of human procaspase-7; AID 463210; 330,000 tested, 0.093% active; activation, % at 8.5 µM; recombinant procaspase-7, Ac-DEVD-pNA absorbance 405 nm; D23A/D198A/D206A triple mutant, cannot self-cleave; scale: DMSO 0, 5 µM enzyme 100;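 active means percent activation above the screen-wide mean plus 3 SD, cut at about 25% in these data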
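Assay system: Uncleavable procaspase-7 mutant enzyme / Input: 2 µM procaspase-7 mutant as dispensed / Dosing: single nominal 8.5 µM compound dose, 0.8% DMSO final / Timing: 1 h enzyme–compound preincubation and 2 h substrate reaction, both 25 °C / Detection: p-Nitroaniline absorbance at 405 nm, read at 0 and 120 min / Replication: singlicate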
procasp3 activ = activates human procaspase-3. P42574. recombinant procaspase-3 D3A, Ac-DEVD-pNA absorbance 405 nm. activation, % at 8.5 µM. 330,000 tested, 0.11% active. AID 463141;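 active means activation above the mean of all tested compounds plus 3 SD, cut at about 21% in these data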;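 further: 0% = DMSO alone and 100% = DMSO wells spiked with extra 5 µM PC-3 D3A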
Target sequence (P42574 whole entry D9A/D28A/D175A): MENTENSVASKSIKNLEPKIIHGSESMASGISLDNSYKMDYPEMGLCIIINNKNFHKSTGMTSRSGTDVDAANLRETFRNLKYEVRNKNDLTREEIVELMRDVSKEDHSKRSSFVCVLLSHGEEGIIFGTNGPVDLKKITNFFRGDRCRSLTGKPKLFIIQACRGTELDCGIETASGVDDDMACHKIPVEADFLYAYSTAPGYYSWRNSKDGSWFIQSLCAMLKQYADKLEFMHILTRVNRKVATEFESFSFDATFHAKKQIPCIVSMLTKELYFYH
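Technique: 405 nm absorbance of p-nitroaniline, reads at 0 and 120 min; Test system: Procaspase-3 D3A mutant; Incubation: 1 h enzyme-compound preincubation, then 2 h substrate reaction, 25 °C; Repeats: singlicate, each compound tested once; Benchmarks: low control DMSO wells, high control DMSO plus 5 µM PC-3 D3A.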
NR3A LBD binder = modulates the human NR3A ligand-binding domain. Tm shift relative to glycine control, % at 25 µM. 340,000 tested, 2.5% active. NR3A LBD differential scanning fluorimetry, Tm shift; 0% = protein alone, 100% = glycine-bound protein;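 active means melting temperature shift of at least 10% of the positive control shift, at one fixed dose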
aDG glyco act = increases alpha dystroglycan glycosylation; activation, % at 10 µM; Pro5-aDG cells, alpha-DG glycosylation AlphaScreen (IIH6); 0% Pro5, 100% B10-LARGE cell signal; AID 624168; 360,000 tested, 0.22% active;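 active means activation of at least 8% versus controls, or a plate z-score of at least 8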;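 further: Pro5 are CHO cells carrying HIG-tagged alpha-DG that lacks glycosylation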
MPTP block = blocks calcium-induced mitochondrial swelling; isolated mouse mitochondria, Ca2+ swelling absorbance, 30 min; inhibition, % at 10 µM; 360,000 tested, 1.4% active; AID 602449;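 active means inhibition of 50% or more, scaled per plate between neutral and stimulator controls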;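 further: 0% = DMSO wells given calcium and 100% = 1 mM EGTA wells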
An asterisk follows results filed as active; . = no result shown. The list is not random: actives were taken first. Their share in the collection is about 3.7%.

SMILES	procasp7 counter	procasp3 activ	NR3A LBD binder	aDG glyco act	MPTP block
Cc1ccc(C)c(NC(=O)CN2C(=O)COc3ccc(S(=O)(=O)N4CCCC4)cc32)c1	2	2	10*	5	-2
CN(CCc1ccccn1)C1CC(=O)N(c2ccc(Cl)cc2)C1=O (stereo unspecified)	-19	-33	14*	1	0
CC1(C)Nc2ccccc2C(=O)N1c1ccc(Br)cc1	-1	2	13*	0	2
COc1ccc(N2C(=O)C3C4C=CC(c5ccccc5)(C3C2=O)C2C(=O)N(c3ccc(OC)cc3)C(=O)C42)cc1 (stereo unspecified)	0	-3	12*	0	-1
COCCNC(=O)C1(C)CCCN(C(=O)c2ccccc2F)C1 (stereo unspecified)	.	.	.	1	0
Cc1cc(=O)[nH]c(SCC(=O)Nc2ccc(F)cc2)c1C#N	-5	0	0	0	6
COCCN(C(=O)COC(=O)c1ccccc1Nc1ccccc1)c1c(N)n(Cc2ccccc2)c(=O)[nH]c1=O	7	1	19*	0	-2
COc1ccc(-c2cc(C(=O)OCC(=O)NC3CC3)c3ccccc3n2)cc1	26*	44*	-9	0	0
CCCC(=O)Nc1ccc(-c2csc(N/N=C\c3ccncc3)n2)cc1	-18	-8	18*	0	1
CCOC(=O)c1ccccc1NS(=O)(=O)c1ccc(OCC)cc1	-7	4	4	0	2
CCOc1ccc(NC(=O)Nc2ccc3c(c2)N(C)C(=O)CS3)cc1	8	2	18*	0	2
Cc1cc(OCC(=O)OCC(=O)NC2CCCCCC2)ccc1Cl	5	4	5	0	-1
O=C(COC(=O)c1c2c(nc3ccccc13)/C(=C/c1cccc([N+](=O)[O-])c1)CCC2)NC1CCS(=O)(=O)C1 (stereo unspecified)	0	0	11*	0	2
COc1ccc(/C=N/NC(=O)c2ccc(Br)cc2)c(OC)c1	-5	-4	1	0	-2
N#Cc1c(-c2ccccc2)nc(-c2ccccc2)nc1N1CCOCC1	6	0	0	0	-3
O=C(COC(=O)c1c(F)cccc1F)NC(=O)NCc1ccccc1	.	.	.	0	1
Clc1cccc(N/N=C/c2ccc(N3CCOCC3)s2)c1	-8	1	19*	0	0
Cc1cc(N/N=C/c2ccc(F)cc2)nc(NCc2ccccc2)n1	3	7	35*	0	13
Oc1ccc(-c2[nH]ncc2-c2ccc(Cl)cc2)c(O)c1	-1	6	12*	1	7
O=C(c1cccc(S(=O)(=O)N2CCCCCC2)c1)N1CCN(c2ccccc2F)CC1	7	-5	17*	0	0
CC1CN(C2CCCCC2)C(=S)N(c2ccccc2)C1=O (stereo unspecified)	.	.	1	0	0
Cc1ccc(C(=O)Nc2nc(COc3ccccc3)cs2)s1	-3	-3	29*	1	4
Nc1[nH]n(-c2ccccc2)c(=O)c1N=Nc1ccccc1	-4	-7	-4	0	1
CCNC(=O)C1(C)CCN(C(=O)c2cccnc2SC)C1 (stereo unspecified)	.	.	.	1	-1
C[C@@H]1CCCCO[C@@H](CN(C)C(=O)CCCN(C)C)[C@@H](C)CN([C@H](C)CO)C(=O)c2cc(N(C)C)ccc2O1	.	.	.	0	-2
SMILES	procasp7 counter	procasp3 activ	NR3A LBD binder	aDG glyco act	MPTP block
CCN(CC)C(=O)CSc1nc2c(sc(=S)n2-c2ccccc2)c(=O)n1-c1ccc(OC)cc1OC	-16	-10	12*	0	2
COc1ccc(NC(=O)c2n[nH]c(=O)c3ccccc23)cc1S(=O)(=O)N1CCCCC1	-2	4	26*	0	4
N=C1S/C(=C\c2ccccc2)C(=O)N1c1ccc(F)cc1	-1	5	5	0	5
COc1ccc(NC(=O)Cn2c(=O)oc3cc(S(=O)(=O)N4CCCC4)ccc32)cc1	3	11	0	0	1
C[C@@H]1CN([C@H](C)CO)C(=O)c2cc(NC(=O)Nc3ccc(F)cc3)ccc2O[C@H]1CN(C)C(=O)Nc1ccc(C(F)(F)F)cc1	7	3	9	0	2
COc1cc(/C=C2\SC(=Nc3ccc(O)cc3)NC2=O)cc(OC)c1OC	11	1	-5	.	.
CCCC(C)(C)C(=O)N1CCC1(C)C(=O)NS(=O)(=O)c1ccccc1Cl (stereo unspecified)	.	.	.	0	-2
COC(=O)c1ccc(C)c(NC(=O)CCSc2ccc(Cl)cc2)c1	14	-12	31*	0	2
CCC(=O)Nc1ccc(Cl)c(NC(=S)NC(=O)c2ccco2)c1	9	-4	-8	0	2
